Results: ChEMBL document CHEMBL1134314, “Characterization of the 1H-cyclopentapyrimidine-2,4(1H,3H)-dione derivative (S)-CPW399 as a novel, potent, and subtype-selective AMPA receptor full agonist with partial desensitization properties” (J Med Chem, 2001)
The source made the active and inactive calls. The calls are words filed in the database; no cut-off is given here.

Experiments:
[1] = biological target: Glutamate receptor ionotropic, kainate; test: Binding affinity towards Ionotropic glutamate receptor kainate in rat brain; type: tissue-based
In short: (§1)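 Radioligand competition binding on native ionotropic glutamate receptors in rat brain membranes. Inactivity was defined at 10^-4 M. Values are means ± SEM of three to four competition experiments, each run in triplicate.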

[2] = biological target: Glutamate NMDA receptor (Rattus norvegicus) (UniProt P35439+Q00959+Q00960+Q00961+Q62645+Q8VHN2+Q9R1M7); test: Binding affinity towards NMDA receptor; not active; type: protein-complex assay; in short: as §1
[3] = Hill slope was determined
[4] = biological target: Glutamate receptor ionotropic, AMPA (Rattus norvegicus, UniProt P19490+P19491+P19492+P19493); test: Binding affinity towards AMPA receptor in rat brain; type: tissue-based

Ki [1]	NA [2]	Hill coefficient [3]	Ki [4]	SMILES
7.94 µM	inactive	0.95 nH [middle of 8 runs]	–	N[C@@H](Cn1c2c(c(=O)[nH]c1=O)CCC2)C(=O)O
> 10 µM	–	–	1.37 µM	N[C@@H](Cn1c2c(c(=O)[nH]c1=S)CCC2)C(=O)O
